ChEMBL document CHEMBL1150353, “Development of novel antiatherogenic biaryls: design, synthesis, and reactivity” (2008)
Active and inactive are the calls of the source. The calls are words filed in the database; no cut-off is given here.

Key:
HMEC-1 [1] = test: Protection against oxidized LDL-induced cytotoxicity in HMEC1 cells assessed as residual cell viability after 24 hrs by MTT assay relative to control; format: functional, Homo sapiens
How it was run: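 HMEC-1 exposed 6 h at 37 °C to native LDL (100 µg apoB/mL) with 1 µM CuSO4 in serum-free RPMI, with or without agent (10 µM, DMSO <0.1%); toxicity of the cell-oxidized LDL read by MTT after 24 h, as % of unstimulated cells kept in fresh RPMI without LDL or antioxidant.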

[2] = Antioxidant activity in HMEC1 cells assessed as inhibition of LDL oxidation at 10 uM after 6 hrs by TBARS assay relative to control; format: functional, Homo sapiens, HMEC-1; parameters: scale not given: the % may be the effect or the level left
How it was run: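 HMEC-1 (sparse proliferative) in serum-free RPMI-1640 with native LDL 100 µg apoB/mL and CuSO4 1 µM, 37 °C, 6 h; compounds added from DMSO (<0.1% final) at 10 µM just before oxidation, in duplicate. TBARS in medium measured fluorimetrically; expressed as % of TBARS with cells and no agent.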

U-937 = test: Inhibition of foam cell formation in LDL exposed human U937 cells assessed as accumulation of red O-stained lipid droplets at 10 uM for 14 hrs by nile red fluorescence assay; format: functional, cell-based
How it was run: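 U937 grown in RPMI with 10% FCS were used at subconfluence. They were incubated for 14 h in fresh RPMI containing native LDL (100 µg/mL), 1 µM CuSO₄ and agent (10 µM). Cells were fixed in 10% paraformaldehyde, stained with 0.5 µg/mL Nile Red, scraped and read fluorometrically (ex 460/em 550 nm). Parallel slides were stained with oil red O and hematoxylin and examined microscopically. Data are the mean of three experiments.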

HMEC-1 [3] = test: Inhibition of 4-hydroxynonenal-induced carbonyl stress in HMEC1 cells assessed as prevention of increase in carbonylated protein level at 10 uM relative to control; format: functional, cell-based; details: Homo sapiens
How it was run: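 HMEC-1 were incubated overnight with 50 µM 4-HNE in FCS-free RPMI-1640 with the compound, then washed, scraped and pelleted. Protein was derivatized for 1 h at room temperature with 0.1% DNPH in 2 M HCl, precipitated with TCA, and washed with ethanol/ethyl acetate. It was dissolved in 8 M guanidine buffer (pH 7.4) and read at 365 nm. Results are % of unstimulated control, mean of four experiments.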

[4] = (§1) Cytoprotective activity against ultraviolet irradiation oxidized LDL-induced cytotoxicity in HMEC1 cells assessed as residual cell survival at 10 uM for 24 hrs by MTT assay relative to control; format: functional, Homo sapiens, HMEC-1
How it was run: (§2)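 HMEC-1 were exposed to UV-C-oxidized LDL. LDL at 2 mg apoB/mL with 2 µmol/L CuSO₄ was irradiated for 2 h at 254 nm, then added to the medium at 200 µg apoB/mL together with the compound. MTT viability was read after 24 h, as % of unstimulated cells in LDL-free medium. Each value is the mean of four determinations.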

HMEC-1 [5] = test: Cytoprotective activity against ultraviolet irradiation oxidized LDL and 4-hydroxynonenal-induced cytotoxicity in HMEC1 cells assessed as cell survival at 10 uM after 24 hrs relative to control; format: functional, cell-based; details: Homo sapiens
How it was run: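 HMEC-1 were exposed to 4-HNE added directly to the medium, or to UV-oxidized LDL. For the oxidized LDL, LDL at 2 mg apoB/mL with 2 µmol/L CuSO₄ was irradiated with UV-C (254 nm) for 2 h and then added at 200 µg apoB/mL. Compounds were present during exposure. Viability was read by MTT after 24 h, as % of cells in LDL-free medium. Each value is the mean of four determinations.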

HMEC-1 [6] = test: as §1; format: functional; details: Homo sapiens; how it was run: as §2

SMILES | Activity (HMEC-1 [1]) | Activity [2] | Activity (U-937) | Activity (HMEC-1 [3]) | Activity [4] | Activity (HMEC-1 [5]) | Activity (HMEC-1 [6])
CCOP(=O)(/C=C/c1cc(OC)c(O)c(-c2cc(C=O)cc(OC)c2O)c1)OCC | 63.5% | 67.5% |  |  |  |  | 
CCOP(=O)(/C=C/c1cc(OC)c(O)c(-c2cc(/C=C/P(=O)(OCC)OCC)cc(OC)c2O)c1)OCC | 66% | 67.4% | Active |  |  |  | 
CCOP(=O)(/C=C/c1cc(OC)c(O)c(-c2cc(/C=N/NC(=O)c3ccncc3)cc(OC)c2O)c1)OCC | 31.2% | 67.5% |  |  |  |  | 
COc1cc(/C=N/Nc2nncc3ccccc23)cc(-c2cc(/C=N/Nc3nncc4ccccc34)cc(OC)c2O)c1O.Cl | 82% | 2.8% | Active | Active | 80% | Active | 
COc1cc(/C=N/NC(=O)c2ccncc2)cc(-c2cc(/C=N/NC(=O)c3ccncc3)cc(OC)c2O)c1O | 13.5% | 83% |  | inactive |  |  | 
CCOP(=O)(/C=C/c1cc(OC)c(O)c(-c2cc(/C=N/Nc3nncc4ccccc34)cc(OC)c2O)c1)OCC.Cl | 61.2% | 4.1% |  |  |  |  | Active
COc1cc(C=O)cc(-c2cc(C=O)cc(OC)c2O)c1O | 40.5% | 86.2% |  |  |  |  | 
Cc1c(C)c2c(c(C)c1O)CC[C@@](C)(CCC[C@H](C)CCC[C@H](C)CCCC(C)C)O2 [ALPHA-TOCOPHEROL] | 29% | 55% |  |  |  |  | 
CC(C)(Sc1cc(C(C)(C)C)c(O)c(C(C)(C)C)c1)Sc1cc(C(C)(C)C)c(O)c(C(C)(C)C)c1 [PROBUCOL] | 92% | 10% |  |  |  |  | 
